Laboratory results reported in ChEMBL document CHEMBL1125181, “Naphthosultam derivatives: a new class of potent and selective 5-HT2 antagonists” (J Med Chem, 1991).

Legend:
[1] = target: T1, Adrenergic receptor alpha-1 (Rattus norvegicus, UniProt P15823+P23944+P43140); test: The concentration required to inhibit [3H]prazosin binding to Alpha-1 adrenergic receptor in rat brain membranes was measured (in vitro); format: cell membranes
T1 sequence (P15823 whole entry): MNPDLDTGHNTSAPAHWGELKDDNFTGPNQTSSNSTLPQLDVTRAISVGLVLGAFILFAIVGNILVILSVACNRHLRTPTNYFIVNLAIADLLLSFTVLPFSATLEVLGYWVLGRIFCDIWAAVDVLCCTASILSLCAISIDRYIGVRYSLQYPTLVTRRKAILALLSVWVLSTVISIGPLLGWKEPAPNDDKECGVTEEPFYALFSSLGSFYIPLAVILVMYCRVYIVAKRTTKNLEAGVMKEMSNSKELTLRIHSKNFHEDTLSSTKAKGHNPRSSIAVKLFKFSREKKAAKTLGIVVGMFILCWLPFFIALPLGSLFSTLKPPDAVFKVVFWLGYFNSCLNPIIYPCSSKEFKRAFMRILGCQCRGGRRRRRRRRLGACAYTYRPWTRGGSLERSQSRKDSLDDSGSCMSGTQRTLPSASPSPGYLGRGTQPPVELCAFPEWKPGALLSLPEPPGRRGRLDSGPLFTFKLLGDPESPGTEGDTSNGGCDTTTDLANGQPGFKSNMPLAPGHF
T1 sequence (P23944 whole entry): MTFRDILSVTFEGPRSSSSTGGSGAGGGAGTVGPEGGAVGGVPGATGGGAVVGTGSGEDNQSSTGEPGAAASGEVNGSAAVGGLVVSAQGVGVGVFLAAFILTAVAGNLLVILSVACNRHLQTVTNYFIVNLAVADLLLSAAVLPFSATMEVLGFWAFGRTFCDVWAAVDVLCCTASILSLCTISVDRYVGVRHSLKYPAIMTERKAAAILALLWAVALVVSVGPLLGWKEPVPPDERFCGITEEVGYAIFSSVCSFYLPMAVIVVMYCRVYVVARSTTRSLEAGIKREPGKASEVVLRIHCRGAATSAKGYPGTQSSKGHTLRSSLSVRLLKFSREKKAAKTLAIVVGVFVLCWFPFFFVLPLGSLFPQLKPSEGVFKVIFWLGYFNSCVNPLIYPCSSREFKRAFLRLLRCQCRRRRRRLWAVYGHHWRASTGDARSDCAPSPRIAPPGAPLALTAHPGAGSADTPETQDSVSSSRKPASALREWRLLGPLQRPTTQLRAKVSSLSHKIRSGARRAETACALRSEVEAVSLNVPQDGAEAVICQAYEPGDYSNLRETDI
T1 sequence (P43140 whole entry): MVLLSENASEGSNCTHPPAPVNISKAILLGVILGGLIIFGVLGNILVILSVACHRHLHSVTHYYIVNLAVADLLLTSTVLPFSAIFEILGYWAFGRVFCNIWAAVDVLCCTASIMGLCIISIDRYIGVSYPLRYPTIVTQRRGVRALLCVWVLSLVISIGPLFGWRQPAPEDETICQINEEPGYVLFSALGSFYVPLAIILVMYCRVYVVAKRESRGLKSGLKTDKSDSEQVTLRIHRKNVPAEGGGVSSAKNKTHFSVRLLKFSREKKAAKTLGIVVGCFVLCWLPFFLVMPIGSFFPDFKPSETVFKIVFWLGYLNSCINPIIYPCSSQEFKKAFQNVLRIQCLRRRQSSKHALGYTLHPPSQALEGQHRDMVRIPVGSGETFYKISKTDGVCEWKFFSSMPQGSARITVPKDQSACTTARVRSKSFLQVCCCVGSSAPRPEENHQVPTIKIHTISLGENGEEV

[2] = target: Serotonin 2 (5-HT2) receptor (Rattus norvegicus, UniProt P30994+P08909+P14842); test: The concentration required to inhibit [3H]ketanserin binding to 5-hydroxytryptamine 2 receptor in rat brain membranes (in vitro); format: cell membranes
Method in brief: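 Male Sprague-Dawley rat cortical membranes (0.15 mg/mL protein) in Tris-HCl pH 7.6 with BSA 2 mg/mL. Incubated 15 min at 37 °C with compound and [3H]ketanserin (final 0.4 nM). Nonspecific binding from 10⁻⁶ M methysergide. Filtration and scintillation counting. IC50 by nonlinear regression; mean of at least 2 runs, 6 concentrations in triplicate.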

D(2) dopamine receptor [3] = target: T2, D(2) dopamine receptor (Rattus norvegicus, UniProt P61169); test: The concentration required to inhibit [3H]spiperone binding to dopamine receptor D2 in rat brain membranes (in vitro); format: cell membranes
T2 sequence (P61169 whole entry): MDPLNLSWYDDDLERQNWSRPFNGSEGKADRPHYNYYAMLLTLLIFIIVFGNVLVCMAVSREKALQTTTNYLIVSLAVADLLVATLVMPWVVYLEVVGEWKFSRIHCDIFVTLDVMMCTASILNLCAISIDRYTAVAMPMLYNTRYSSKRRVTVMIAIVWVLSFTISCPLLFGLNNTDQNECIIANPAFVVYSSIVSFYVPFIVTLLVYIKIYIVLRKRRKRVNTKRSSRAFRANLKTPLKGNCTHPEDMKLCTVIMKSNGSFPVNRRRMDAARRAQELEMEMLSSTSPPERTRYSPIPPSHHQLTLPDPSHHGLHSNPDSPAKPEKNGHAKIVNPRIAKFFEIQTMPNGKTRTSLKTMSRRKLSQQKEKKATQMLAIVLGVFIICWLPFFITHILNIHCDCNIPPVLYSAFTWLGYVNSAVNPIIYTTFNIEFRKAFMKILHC
Method in brief: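 Rat striatal membranes (0.05 mg/mL protein) in Tris-HCl with BSA 2 mg/mL, NaCl, cinanserin 10⁻⁶ M and compound. [3H]spiperone (final 0.05 nM) added after 5 min, incubation continued 40 min. Nonspecific binding from 10⁻⁶ M sulpiride. Filtration and scintillation counting.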

Rattus norvegicus [4] = test: The concentration required to induce head twich for 1 hours in rats when given sc (in vivo); format: functional
Method in brief: (§1)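 Rats, 6 per dose, dosed sc or po, then given mescaline 20 mg/kg iv 1 h later (6 or 16 h later for duration of action). Head twitches counted for 15 min from injection. Fewer than 3 twitches counted as antagonism.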

Rattus norvegicus [5] = test: The concentration required to induce head twich for 1 hours in rats when given po (in vivo); format: functional; method in brief: as §1
Rattus norvegicus [6] = test: The concentration required to induce head twich for 6 hours in rats when given po (in vivo); format: functional; method in brief: as §1
Histamine H1 receptor = Histamine H1 receptor (Cavia porcellus, UniProt P31389); test: Binding constant against histamine H1 receptor (in vitro)
Histamine H1 receptor, sequence (P31389 whole entry): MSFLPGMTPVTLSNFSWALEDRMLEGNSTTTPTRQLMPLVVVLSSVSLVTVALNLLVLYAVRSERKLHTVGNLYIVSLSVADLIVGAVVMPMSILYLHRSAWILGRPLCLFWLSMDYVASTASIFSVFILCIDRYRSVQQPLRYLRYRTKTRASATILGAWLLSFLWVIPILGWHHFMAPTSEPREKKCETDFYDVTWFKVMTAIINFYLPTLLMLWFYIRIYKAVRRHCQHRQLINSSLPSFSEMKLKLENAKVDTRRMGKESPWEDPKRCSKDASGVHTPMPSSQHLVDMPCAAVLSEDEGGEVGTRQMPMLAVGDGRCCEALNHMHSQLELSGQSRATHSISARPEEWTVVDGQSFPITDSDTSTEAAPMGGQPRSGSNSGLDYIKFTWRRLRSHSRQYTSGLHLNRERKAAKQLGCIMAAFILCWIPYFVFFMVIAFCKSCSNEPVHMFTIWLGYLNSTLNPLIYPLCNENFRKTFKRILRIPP
Method in brief: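 Male guinea pig cerebellar membranes (0.35 mg/mL protein) in 50 mM sodium phosphate pH 7.5. Incubated 30 min at 25 °C with compound and [3H]mepyramine (final 0.7 nM). Nonspecific binding from 10⁻⁶ M promethazine. Filtration through glass-fibre filters and liquid scintillation counting.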

[7] = target: T1, Adrenergic receptor alpha-1; test: Binding constant against Alpha-1 adrenergic receptor (in vitro); format: protein assay
Method in brief: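 Male Sprague-Dawley rat cerebrocortical membranes (0.15 mg/mL protein) in Tris-HCl pH 7.6 with BSA 2 mg/mL. Incubated 40 min at 25 °C with compound and [3H]prazosin (final 0.065 nM). Nonspecific binding from 10⁻⁶ M phentolamine. Filtration and scintillation counting. IC50 values are the mean of at least 2 runs, each with 6 concentrations in triplicate.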

Rattus norvegicus [8] = test: The concentration required to induce head twich for 6 hours in rats when given sc (in vivo); format: functional; method in brief: as §1
Mus musculus [9] = test: The concentration required to induce head twich in mice when given sc (in vivo); format: functional
Method in brief: (§2)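 Mice, 6 per dose, dosed sc 60 min or po 90 min before mescaline 50 mg/kg ip. Observed for 2 min starting 15 min after mescaline; head twitches scored as all-or-none.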

Rattus norvegicus [10] = test: The concentration required to induce head twich for 16 hours in rats when given sc (in vivo); format: functional; method in brief: as §1
Mus musculus [11] = test: The concentration required to induce head twich in mice when given po (in vivo); format: functional; method in brief: as §2
Rattus norvegicus [12] = test: The concentration required to induce head twich for 16 hours in rats when given po (in vivo); format: functional; method in brief: as §1
D(2) dopamine receptor [13] = target: T2, D(2) dopamine receptor; test: Binding constant against dopamine receptor D2 (in vitro)
Method in brief: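 Rat striatal membranes (0.05 mg protein/mL, Tris-HCl with 2 mg/mL BSA, NaCl, 10^-6 M cinanserin) preincubated 5 min with test compound. [3H]spiperone (final 0.05 nM) then added for a further 40 min. Nonspecific binding defined with 10^-6 M sulpiride. Read-out by filtration and scintillation counting.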

| SMILES | IC50 [1] [nM] | IC50 [2] [nM] | IC50 (D(2) dopamine receptor [3]) [nM] | other results |
| --- | --- | --- | --- | --- |
| O=S1(=O)N=C(N2CCN(CCCN3c4cccc5cccc(c45)S3(=O)=O)CC2)c2ccccc21 | 181 | 240 | > 1000 | – |
| O=S(=O)(c1ccccc1)N(CCCN1CC=C(c2ccccc2)CC1)c1ccccc1 | 35 | 10 | 80 | – |
| O=S1(=O)c2cccc3cccc(c23)N1CCN1CC=C(c2ccccc2)CC1 | 98 | 6.3 | > 100 | – |
| CN(CCCN1CC=C(c2ccccc2)CC1)S(=O)(=O)c1cccc2ccccc12 | – | > 100 | – | – |
| CCOC(=O)c1ccc(N2CCN(CCCN3c4cccc5cccc(c45)S3(=O)=O)CC2)cc1 | > 1000 | 200 | > 1000 | – |
| O=S1(=O)c2cccc3cccc(c23)N1CCCN1CCN(c2ncccn2)CC1 | > 1000 | 32 | > 1000 | – |
| O=S1(=O)c2cccc3cccc(c23)N1CCCN1CCN(c2ccccn2)CC1 | 269 | 6.3 | > 1000 | – |
| O=S1(=O)c2cccc3cccc(c23)N1CCCN1CCN(c2cccc(F)c2)CC1 | 688 | 18 | > 1000 | – |
| O=S1(=O)c2cccc3cccc(c23)N1CCCN1CCN(c2noc3ccccc23)CC1 | 144 | 2.3 | 990 | – |
| O=S1(=O)c2cccc3cccc(c23)N1CCCN1CCC(c2ccccc2)CC1 | 27 | 0.2 | 385 | – |
| O=S1(=O)c2cccc3cccc(c23)N1CCCCN1CC=C(c2ccccc2)CC1 | 7.8 | 2.1 | 55 | – |
| O=C1c2cccc3cccc(c23)N1CCCN1CC=C(c2ccccc2)CC1 | 580 | 9.8 | > 100 | – |
| O=S1(=O)c2cccc3cccc(c23)N1CCCN1CCN(c2ccc(O)cc2)CC1 | 110 | 0.3 | 508 | – |
| COc1ccc(N2CCN(CCCN3c4cccc5cccc(c45)S3(=O)=O)CC2)cc1 | > 1000 | 25 | > 1000 | – |
| CS(=O)(=O)N(CCCN1CC=C(c2ccccc2)CC1)c1cccc2ccccc12 | 75 | 5.1 | 275 | – |
| O=S1(=O)c2cccc3cccc(c23)N1CCCN1CCN(c2nsc3ccccc23)CC1 | 75 | 0.4 | 473 | – |

| SMILES | IC50 [1] [nM] | IC50 [2] [nM] | IC50 (D(2) dopamine receptor [3]) [nM] | other results |
| --- | --- | --- | --- | --- |
| O=S1(=O)c2cccc3cccc(c23)N1CCCN1CCC(n2c(O)nc3ccccc32)CC1 | < 10 | 7 | 46 | – |
| O=S1(=O)c2cccc3cccc(c23)N1CCCN1CCN(c2ccc(C(F)(F)F)cc2)CC1 | > 1000 | 275 | > 1000 | – |
| O=S1(=O)c2cccc3cccc(c23)N1CCN1CCN(c2ccc(F)cc2)CC1 | 64 | 1 | – | – |
| O=S1(=O)c2cccc3cccc(c23)N1CCCN1CCN(c2ccccc2)CC1 | 141 | 2.6 | > 1000 | – |
| O=S1(=O)c2cccc3cccc(c23)N1CCCN1CCN(c2ccc(Cl)cc2)CC1 | > 1000 | 5 | > 1000 | – |
| O=S1(=O)c2cccc3cccc(c23)N1CCCN1CCN(c2nc3ccccc3s2)CC1 | > 1000 | 540 | > 1000 | – |
| O=S1(=O)c2ccccc2-c2ccccc2N1CCCN1CC=C(c2ccccc2)CC1 | 10 | 10 | 110 | – |
| O=S1(=O)c2cccc3cccc(c23)N1CCCN1CCN(c2ccc(Br)cc2)CC1 | > 1000 | 7 | > 1000 | – |
| O=S1(=O)c2cccc3cccc(c23)N1CCCN1CC=C(c2ccccc2)CC1 | 192 | 1 | 1000 | – |
| O=S1(=O)c2cccc3cccc(c23)N1CCCN1CCN(c2ccccc2F)CC1 | 52 | 3 | > 1000 | – |
| O=[N+]([O-])c1ccc(N2CCN(CCCN3c4cccc5cccc(c45)S3(=O)=O)CC2)cc1 | > 1000 | 25 | > 1000 | – |
| O=C(c1ccc(F)cc1)C1CCN(CCCN2c3cccc4cccc(c34)S2(=O)=O)CC1 | 7.9 | 0.1 | 41 | – |
| O=S1(=O)c2cccc3cccc(c23)N1CCCN1CCC(=C(c2ccc(F)cc2)c2ccc(F)cc2)CC1 | 50 | 11 | 603 | – |
| Cc1ccc(N2CCN(CCCN3c4cccc5cccc(c45)S3(=O)=O)CC2)cc1 | 700 | 4 | > 1000 | – |
| Cc1nc2sccn2c(=O)c1CCN1CCC(=C(c2ccc(F)cc2)c2ccc(F)cc2)CC1 [RITANSERIN] | 37 | – | 23 | ED50 (Rattus norvegicus [4]): 0.38 mg/kg; ED50 (Rattus norvegicus [5]): 2.55 mg/kg; ED50 (Rattus norvegicus [6]): 1.54 mg/kg; Ki (Histamine H1 receptor): 6 nM; Ki [7]: 29 nM; ED50 (Rattus norvegicus [8]): 0.55 mg/kg; ED50 (Mus musculus [9]): 0.29 mg/kg; ED50 (Rattus norvegicus [10]): > 5 mg/kg; ED50 (Mus musculus [11]): 0.09 mg/kg; ED50 (Rattus norvegicus [12]): 18.4 mg/kg; Ki (D(2) dopamine receptor [13]): 22 nM |
